Assay results taken from publication PMC2233693 (The Journal of General Physiology, 2000).
Numbering of substitutions follows the chain as printed. Where two headings read alike, the source gives them in different places.

Legend:
Format in all cases: biochemical
[1] = target: T1, E340G mutant bovine olfactory CNG channel (Bos taurus, UniProt Q03041, E340G); assay: Blockage of macroscopic current by internal Ca2+, inside-out patches; settings: read-out: K i for internal Ca2+ blockage, +80 mV, 1 mM cGMP, average
T1 sequence (Q03041 1-663 E340G): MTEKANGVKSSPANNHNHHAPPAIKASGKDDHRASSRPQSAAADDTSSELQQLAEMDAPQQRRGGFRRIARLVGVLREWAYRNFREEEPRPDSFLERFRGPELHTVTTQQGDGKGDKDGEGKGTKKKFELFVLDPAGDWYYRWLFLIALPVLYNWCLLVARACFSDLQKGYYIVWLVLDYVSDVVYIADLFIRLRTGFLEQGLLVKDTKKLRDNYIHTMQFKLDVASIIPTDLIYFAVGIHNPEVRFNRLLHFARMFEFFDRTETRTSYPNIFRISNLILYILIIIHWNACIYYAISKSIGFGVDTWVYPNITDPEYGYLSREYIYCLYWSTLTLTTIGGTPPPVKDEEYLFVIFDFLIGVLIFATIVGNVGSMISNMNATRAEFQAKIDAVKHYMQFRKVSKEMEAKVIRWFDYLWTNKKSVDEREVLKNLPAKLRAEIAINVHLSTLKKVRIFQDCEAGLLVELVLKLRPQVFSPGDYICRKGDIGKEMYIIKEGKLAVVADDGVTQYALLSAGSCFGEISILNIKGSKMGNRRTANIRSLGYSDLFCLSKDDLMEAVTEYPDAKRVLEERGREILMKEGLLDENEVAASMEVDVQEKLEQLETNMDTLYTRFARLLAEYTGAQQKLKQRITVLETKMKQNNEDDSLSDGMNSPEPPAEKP

[2] = target: T1, E340G mutant bovine olfactory CNG channel; assay: External Ca2+ blockage of single-channel current, outside-out patches; settings: for n (single-channel Ca2+ blockage): Fig. 7 patch
In short: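 Outside-out oocyte patches with cGMP in the pipette (wild-type 5 μM, E340G 1 mM) and increasing external Ca2+. Single-channel currents at +80 and −80 mV, filtered at 2 kHz, sampled at 10 kHz. Amplitudes from all-points histograms (30 s) fitted with summed Gaussians, normalised to divalent-free current, Hill-fitted for Ki and n. Two further patches per channel type.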

[3] = target: T2, wild-type bovine olfactory CNG channel (α3 subunit) (Bos taurus, UniProt Q03041); assay: Blockage of macroscopic current by internal Ca2+, inside-out patches; settings: read-out: K i for internal Ca2+ blockage, +80 mV, 1 mM cGMP, average
T2 sequence (Q03041 1-663): T1 sequence (Q03041 1-663 E340G) with G340E

[4] = target: T1, E340G mutant bovine olfactory CNG channel
[5] = target: T3, E340D mutant bovine olfactory CNG channel (Bos taurus, UniProt Q03041, E340D)
T3 sequence (Q03041 1-663 E340D): T1 sequence (Q03041 1-663 E340G) with G340D

Ki [1]	effect on single-channel amplitude ([2]; 1 or even 10 mM external Ca2+, 1 mM cGMP)	n (single-channel Ca2+ blockage) ([2]; +80 mV)	n (single-channel Ca2+ blockage) ([2]; −80 mV)	Ki [3]	P max (+80 mV) ([4]; cGMP)	P max (−80 mV) ([4]; cGMP)	L, equilibrium gating constant ([4]; cGMP, allosteric model fit, mean ± SD)	EC50 ([4]; read-out: K 1/2 (single-channel open probability), cGMP, −80 mV, average)	EC50 ([4]; read-out: K 1/2,cG, −80 mV, single patch, Fig. 2 fit)	n(−80 mV), Hill coefficient ([5]; cGMP)	I(−80 mV)/I(+80 mV) ([5]; cGMP-gated current)	EC50 ([5]; read-out: K 1/2, cGMP, +80 mV)	EC50 ([5]; read-out: K 1/2, cGMP, −80 mV)	EC50 ([5]; read-out: K 1/2,cG, −80 mV, single patch, Fig. 1 fit)	n cG ([5]; −80 mV, single patch, Fig. 1 fit)	Compound
1500 ± 400 µM	only slightly reduced	0.7	0.8	1000 ± 700 µM												[Ca+2] [Ca^2+]
					0.77 ± 0.08	0.79 ± 0.06	5.2 ± 1.3	14 ± 5 µM	11.6 µM	2.6 ± 0.4	1.30 ± 0.10	4.8 ± 1.1 µM	4.9 ± 1.1 µM	4.5 µM	2.7	Nc1nc2c(ncn2[C@@H]2O[C@@H]3COP(=O)(O)O[C@H]3[C@H]2O)c(=O)[nH]1 [cGMP]
